Experimental data: ChEMBL document CHEMBL1121577, “Glycerides as prodrugs. 3. Synthesis and antiinflammatory activity of [1-(p-chlorobenzoyl)-5-methoxy-2-methylindole-3-acetyl]glycerides (indomethacin glycerides)” (J Med Chem, 1980)
The source made the active and inactive calls. No cut-off for these calls is given here.

Columns and labels:
Rattus norvegicus [1] = test: Percent changes of hind paw edema and severity scores compared to control animals at 2.8 micro mol/kg/day; assay type: functional
Procedure, shortened: (§1)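 Adjuvant arthritis in rats: mycobacterial adjuvant injected subcutaneously into the tail; on day 14 animals with definite disease were selected and dosed daily on days 14-25. Hind paw swelling and severity scores (four paws scored) were expressed as % change vs diseased controls. Body weight gain was assessed over days 1-25; + marks significant gain.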

Rattus norvegicus [2] = test: inhibition of swelling in rat paw edema was measured at a dose of 2.8 micro mol/kg/day for days 14-25; assay type: functional; procedure, shortened: as §1
Rattus norvegicus [3] = species on record: Rattus norvegicus; test: Dose which produced lesions in 50% of the treated animals; assay type: functional
Procedure, shortened: (§2)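 Stomachs of rats from the oral carrageenin paw edema study (dosed 2 h before carrageenin) examined for gastric lesions by the Brodie and Hansen method. UD50 is the dose producing lesions in 50% of treated animals.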

[4] = Ratio of UD50 to that of ED25; settings: read-out: Therapeutic ratio
Rattus norvegicus [5] = test: inhibition of swelling in rat paw edema was measured at a dose of 1.4 micro mol/kg/day for days 14-25; assay type: functional
Procedure, shortened: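 Rat adjuvant arthritis: adjuvant injected subcutaneously into the tail; after 14 days, only rats with definite disease were treated, with daily doses on days 14-25. Hind paw swelling was expressed as percent change versus diseased controls. Severity was scored on four paws, and body weight gain was followed over days 1-25.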

Rattus norvegicus [6] = test: Percent changes of hind paw edema and severity scores compared to control animals at 0.7 micro mol/kg/day; assay type: functional; procedure, shortened: as §1
Rattus norvegicus [7] = test: inhibition of swelling in rat paw edema was measured at a dose of 0.7 micro mol/kg/day for days 14-25; assay type: functional; procedure, shortened: as §1
Rattus norvegicus [8] = test: inhibition of swelling in rat paw edema was measured at a dose of 7.0 micro mol/kg/day for days 14-25; assay type: functional; procedure, shortened: as §1
Rattus norvegicus [9] = test: Gain in the body weight of rat was measured at 2.8 micro mol/kg/day. (+ means significant body weight); assay type: functional, organism-based; procedure, shortened: as §1
Rattus norvegicus [10] = test: Percent changes of hind paw edema and severity scores compared to control animals at 7.0 micro mol/kg/day; assay type: functional; procedure, shortened: as §1
Rattus norvegicus [11] = test: Gain in the body weight of rat was measured at 7.0 micro mol/kg/day. (+ means significant body weight); assay type: functional, organism-based; procedure, shortened: as §1
Rattus norvegicus [12] = test: Dose that inhibits paw swelling by 25% compared with control in carrgeenin rat paw edema assay; assay type: functional
Procedure, shortened: (§3)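 Rats given glycerides or indomethacin orally 2 h before subplantar injection of 0.1 mL 1.5% carrageenin solution.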

Rattus norvegicus [13] = test: Percent changes of hind paw edema and severity scores compared to control animals at 1.4 micro mol/kg/day; assay type: functional; procedure, shortened: as §1
Rattus norvegicus [14] = test: Dose that inhibits paw swelling by 25% compared with control in carrgeenin rat paw edema assay; i = inactive at 18 umol/kg; assay type: functional, organism-based; procedure, shortened: as §3
Rattus norvegicus [15] = test: Percent changes of hind paw edema and severity scores compared to control animals at 3.3 micro mol/kg/day; assay type: functional; procedure, shortened: as §1
Rattus norvegicus [16] = test: inhibition of swelling in rat paw edema was measured at a dose of 0.8 micro mol/kg/day for days 14-25; assay type: functional; procedure, shortened: as §1
Rattus norvegicus [17] = test: Gain in the body weight of rat was measured at 3.3 micro mol/kg/day. (+ means significant body weight); assay type: functional, organism-based; procedure, shortened: as §1
Rattus norvegicus [18] = test: inhibition of swelling in rat paw edema was measured at a dose of 14.0 micro mol/kg/day for days 14-25; assay type: functional; procedure, shortened: as §1
Rattus norvegicus [19] = test: inhibition of swelling in rat paw edema was measured at a dose of 1.6 micro mol/kg/day for days 14-25; assay type: functional; procedure, shortened: as §1
Rattus norvegicus [20] = test: Percent changes of hind paw edema and severity scores compared to control animals at 0.8 micro mol/kg/day; assay type: functional; procedure, shortened: as §1
Rattus norvegicus [21] = test: Percent changes of hind paw edema and severity scores compared to control animals at 1.6 micro mol/kg/day; assay type: functional; procedure, shortened: as §1
Rattus norvegicus [22] = test: Percent changes of hind paw edema and severity scores compared to control animals at 14.0 micro mol/kg/day; assay type: functional; procedure, shortened: as §1
Rattus norvegicus [23] = test: inhibition of swelling in rat adjuvant-induced arthritis was measured at a dose of 3.3 micro mol/kg/day for days 14-25
Rattus norvegicus [24] = test: Gain in the body weight of rat was measured at 14.0 micro mol/kg/day. (+ means significant body weight); assay type: functional, organism-based; procedure, shortened: as §1
Rattus norvegicus [25] = test: Dose that inhibits paw swelling by 25% compared with control in carrgeenin rat paw edema assay; i = inactive at 26 uM/Kg; assay type: functional, organism-based; procedure, shortened: as §3
[26] = Ratio of UD50 to that of ED25; assay type: ADME; settings: read-out: Therapeutic ratio
Procedure, shortened: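 Therapeutic index calculated as UD50 (dose causing gastric lesions in 50% of rats) divided by ED25 (dose inhibiting carrageenin paw edema by 25%), both from the same oral rat study.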

Rattus norvegicus [27] = species on record: Rattus norvegicus; test: compound was measured as dose which produces lesions in the treated animals.; assay type: functional; procedure, shortened: as §2
Rattus norvegicus [28] = test: Gain in the body weight of rat was measured at 11.0 micro mol/kg/day. (+ means significant body weight); assay type: functional, organism-based; procedure, shortened: as §1
Rattus norvegicus [29] = test: inhibition of swelling in rat paw edema was measured at a dose of 5.6 micro mol/kg/day for days 14-25; assay type: functional; procedure, shortened: as §1
Rattus norvegicus [30] = test: Percent changes of hind paw edema and severity scores compared to control animals at 5.6 micro mol/kg/day; assay type: functional; procedure, shortened: as §1
Rattus norvegicus [31] = test: inhibition of swelling in rat paw edema was measured at a dose of 11.0 micro mol/kg/day for days 14-25; assay type: functional; procedure, shortened: as §1
Rattus norvegicus [32] = test: Gain in the body weight of rat was measured at 5.6 micro mol/kg/day. (+ means significant body weight); assay type: functional, organism-based; procedure, shortened: as §1
Rattus norvegicus [33] = test: Percent changes of hind paw edema and severity scores compared to control animals at 11.0 micro mol/kg/day; assay type: functional; procedure, shortened: as §1

COc1ccc2c(c1)c(CC(=O)O)c(C)n2C(=O)c1ccc(Cl)cc1 [INDOMETHACIN]
Change (Rattus norvegicus [1]): 56% | Inhibition (Rattus norvegicus [2]): 76% | UD50 (Rattus norvegicus [3]): 10 µM/kg | selectivity ratio [4]: 2 | Inhibition (Rattus norvegicus [5]): 57% | Change (Rattus norvegicus [6]): 25% | Inhibition (Rattus norvegicus [7]): 37% | Inhibition (Rattus norvegicus [8]): 75% | Change (Rattus norvegicus [9]): Active | Change (Rattus norvegicus [10]): 74% | Change (Rattus norvegicus [11]): Active | ED25 (Rattus norvegicus [12]): 5 µM/kg | Change (Rattus norvegicus [13]): 33%

CCCC(=O)OCC(COC(=O)CCC)OC(=O)Cc1c(C)n(C(=O)c2ccc(Cl)cc2)c2ccc(OC)cc12
ED25 (Rattus norvegicus [12]): 22 µM/kg

COc1ccc2c(c1)c(CC(=O)OCC(COC(=O)Cc1c(C)n(C(=O)c3ccc(Cl)cc3)c3ccc(OC)cc13)OC(=O)Cc1c(C)n(C(=O)c3ccc(Cl)cc3)c3ccc(OC)cc13)c(C)n2C(=O)c1ccc(Cl)cc1
ED25 (Rattus norvegicus [14]): inactive

CCCCCCCC(=O)OCC(COC(=O)CCCCCCC)OC(=O)Cc1c(C)n(C(=O)c2ccc(Cl)cc2)c2ccc(OC)cc12
ED25 (Rattus norvegicus [12]): 12 µM/kg

COc1ccc2c(c1)c(CC(=O)OCC(O)CO)c(C)n2C(=O)c1ccc(Cl)cc1 (centres undefined)
Change (Rattus norvegicus [15]): 55% | Inhibition (Rattus norvegicus [16]): 57% | Change (Rattus norvegicus [17]): significant body weight | Inhibition (Rattus norvegicus [18]): 76% | Inhibition (Rattus norvegicus [19]): 67% | Change (Rattus norvegicus [20]): 31% | Change (Rattus norvegicus [21]): 42% | ED25 (Rattus norvegicus [12]): 5 µM/kg | Change (Rattus norvegicus [22]): 53% | Inhibition (Rattus norvegicus [23]): 73% | Change (Rattus norvegicus [24]): significant body weight

COc1ccc2c(c1)c(CC(=O)OCC(O)COC(=O)Cc1c(C)n(C(=O)c3ccc(Cl)cc3)c3ccc(OC)cc13)c(C)n2C(=O)c1ccc(Cl)cc1
ED25 (Rattus norvegicus [25]): inactive

CCCCCCCCCCCCCCCCCCCC(=O)OCC(COC(=O)CCCCCCCCCCCCCCCCCCC)OC(=O)Cc1c(C)n(C(=O)c2ccc(Cl)cc2)c2ccc(OC)cc12
ED25 (Rattus norvegicus [12]): 38 µM/kg

COc1ccc2c(c1)c(CC(=O)OC(COC(C)=O)COC(C)=O)c(C)n2C(=O)c1ccc(Cl)cc1
Change (Rattus norvegicus [15]): 55% | Inhibition (Rattus norvegicus [16]): 43% | Change (Rattus norvegicus [17]): significant body weight | Inhibition (Rattus norvegicus [18]): 79% | Inhibition (Rattus norvegicus [19]): 50% | selectivity ratio [26]: 5 | Change (Rattus norvegicus [20]): 25% | UD50 (Rattus norvegicus [27]): 67 µM/kg | Change (Rattus norvegicus [21]): 28% | ED25 (Rattus norvegicus [12]): 14 µM/kg | Change (Rattus norvegicus [22]): 60% | Inhibition (Rattus norvegicus [23]): 72% | Change (Rattus norvegicus [24]): significant body weight

COc1ccc2c(c1)c(CC(=O)OCC(CO)OC(=O)Cc1c(C)n(C(=O)c3ccc(Cl)cc3)c3ccc(OC)cc13)c(C)n2C(=O)c1ccc(Cl)cc1 (centres undefined)
ED25 (Rattus norvegicus [12]): 31 µM/kg

CCCCCCCCCCCCCCCC(=O)OCC(COC(=O)CCCCCCCCCCCCCCC)OC(=O)Cc1c(C)n(C(=O)c2ccc(Cl)cc2)c2ccc(OC)cc12
ED25 (Rattus norvegicus [12]): 23 µM/kg

CCCCCCCCCC(=O)OCC(COC(=O)CCCCCCCCC)OC(=O)Cc1c(C)n(C(=O)c2ccc(Cl)cc2)c2ccc(OC)cc12
ED25 (Rattus norvegicus [12]): 18 µM/kg

CCCCCCCCCCCC(=O)OCC(COC(=O)CCCCCCCCCCC)OC(=O)Cc1c(C)n(C(=O)c2ccc(Cl)cc2)c2ccc(OC)cc12
Change (Rattus norvegicus [1]): 41% | Inhibition (Rattus norvegicus [2]): 70% | Change (Rattus norvegicus [28]): significant body weight | UD50 (Rattus norvegicus [3]): 78 µM/kg | selectivity ratio [4]: 6 | Inhibition (Rattus norvegicus [5]): 30% | Inhibition (Rattus norvegicus [29]): 63% | Change (Rattus norvegicus [30]): 53% | Inhibition (Rattus norvegicus [31]): 73% | Change (Rattus norvegicus [32]): significant body weight | Change (Rattus norvegicus [33]): 74% | ED25 (Rattus norvegicus [12]): 13 µM/kg | Change (Rattus norvegicus [13]): 30%

COc1ccc2c(c1)c(CC(=O)OC(CO)CO)c(C)n2C(=O)c1ccc(Cl)cc1
ED25 (Rattus norvegicus [12]): 21 µM/kg
